Legend:
HT-29 [1] = assay: Selectivity index, ratio of IC50 for human ARPE19 cells to IC50 for human HT-29 cells; type: functional
[2] = Cytotoxicity against human ARPE19 cells assessed as cell viability after 48 hrs by alamar blue assay; type: cell-based, ARPE-19; settings: for IC50: Homo sapiens, ARPE-19, 48 h; for Activity: human, arpe-19, 48 h
Outline: (§1)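 Alamar Blue viability assay on the human cell line named (origins given: HT-29 colorectal adenocarcinoma, HepG2 hepatocellular carcinoma, LAMA-84 myeloid leukemia, A549 lung adenocarcinoma, PC3 prostate metastasis, MCF-7 breast adenocarcinoma, ARPE-19 retinal pigment epithelium, BJ skin fibroblast). Exposure was 48 h. Sterol stocks were made in DMSO. IC50 is the concentration inhibiting 50% of cellular growth, given as the mean of at least three separate experiments.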

[3] = Cytotoxicity against human ARPE19 cells assessed as inhibition of cell growth after 96 hrs by alamar blue assay; type: cell-based; settings: ARPE-19, 96 h
Outline: (§2)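 HT-29 and ARPE-19 cells exposed for 96 h. ARPE-19 seeded at 5 10^3 cells/well for this period. Sterol stocks in DMSO. Viability by Alamar Blue. IC50 is the concentration inhibiting 50% of cellular growth, mean of at least three separate experiments.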

HT-29 [4] = assay: Cytotoxicity against human HT-29 cells assessed as inhibition of cell growth after 96 hrs by alamar blue assay; type: functional, cell-based; settings: HT-29, 96 h; outline: as §2
HT-29 [5] = assay: Cytotoxicity against human HT-29 cells assessed as cell viability after 48 hrs by alamar blue assay; type: functional, cell-based; settings: for IC50: HT-29, 48 h; outline: as §1
BJ = assay: Cytotoxicity against human BJ cells assessed as cell viability after 48 hrs by alamar blue assay; type: cell-based; settings: for IC50: Homo sapiens, BJ; for Activity: human, bj; outline: as §1
HepG2 = assay: Cytotoxicity against human HepG2 cells assessed as cell viability after 48 hrs by alamar blue assay; type: functional, cell-based; settings: for IC50: HepG2, 48 h; outline: as §1
A549 = assay: Cytotoxicity against human A549 cells assessed as cell viability after 48 hrs by alamar blue assay; type: functional, cell-based; settings: for IC50: A549, 48 h
Outline: as §1, with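 “DMSO.” for “DMSO. IC50 is the concentration inhibiting 50% of cellular growth, given as the mean of at least three separate experiments.”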

SH-SY5Y = assay: Cytotoxicity against human SH-SY5Y cells assessed as cell viability after 48 hrs by alamar blue assay; type: functional, cell-based
Outline: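 SH-SY5Y cells grown in DMEM/F12 (1:1) with L-glutamine, 10% heat-inactivated FBS, 100 units/mL penicillin and 0.1 mg/mL streptomycin, pH 7.4. Seeded at 5 10^3 cells/well and exposed to the sterols (DMSO stocks) for 48 h. Alamar Blue read-out. IC50 is the concentration inhibiting 50% of growth, mean of at least three separate experiments.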

PC-3 = assay: Cytotoxicity against human PC3 cells assessed as cell viability after 48 hrs by alamar blue assay; type: functional, cell-based; settings: for IC50: PC-3, 48 h; outline: as §1
LAMA-84 = assay: Cytotoxicity against human LAMA-84 cells assessed as cell viability after 48 hrs by alamar blue assay; type: functional, cell-based; settings: for IC50: LAMA-84, 48 h; outline: as §1
MCF7 = assay: Cytotoxicity against human MCF7 cells assessed as cell viability after 48 hrs by alamar blue assay; type: functional, cell-based; settings: for IC50: MCF7, 48 h; outline: as §1

| Structure (SMILES) | Ratio IC50 (HT-29 [1]) | IC50 [2] | IC50 (HT-29 [5]) | IC50 (HepG2) | IC50 (SH-SY5Y) | IC50 (PC-3) | further results |
| --- | --- | --- | --- | --- | --- | --- | --- |
| CC(=O)O[C@H]1CC[C@]2(C)[C@H]3CC[C@]4(C)[C@@H]([C@H](C)CCCC(C)C)CC[C@H]4[C@@H]3C[C@@H](O)[C@@]2(O)C1 | >3.09 | > 60 µM | – | – | – | – | IC50 [3]: 53 µM |
| CC(=O)O[C@H]1CC[C@]2(C)[C@H]3CC[C@]4(C)[C@@H]([C@H](C)CCCC(C)C)CC[C@H]4[C@@H]3[C@@H](OC(C)=O)[C@@H](OC(C)=O)[C@@]2(O)C1 | – | – | 27 µM | – | – | – | IC50 (HT-29 [4]): 26.7 µM |
| CC(C)CCC[C@@H](C)[C@H]1CC[C@H]2[C@@H]3C/C(=N\O)[C@@]4(O)C[C@@H](O)CC[C@]4(C)[C@H]3CC[C@]12C | 1.99 | 23.7 µM | 11.9 µM | 13.2 µM | 16.8 µM | 15 µM | IC50 (BJ): 17.1 µM; IC50 (A549): 15 µM |
| CC(C)CCC[C@@H](C)[C@H]1CC[C@H]2[C@@H]3[C@@H](O)[C@@H](O)[C@@]4(O)C[C@@H](O)CC[C@]4(C)[C@H]3CC[C@]12C | 1.54 | 21.4 µM | 13.9 µM | 13.8 µM | 20.2 µM | 17.4 µM | IC50 (BJ): 19.3 µM; Activity (BJ): Non-toxic; inhibition (HepG2): Dose-dependent effect; inhibition (LAMA-84): Dose-dependent effect; IC50 (LAMA-84): 5.1 µM; inhibition (A549): Dose-dependent effect; IC50 (A549): 17.3 µM; inhibition (SH-SY5Y): Dose-dependent effect; inhibition (PC-3): Dose-dependent effect; inhibition (MCF7): Dose-dependent effect; IC50 (MCF7): 13.1 µM; Activity [2]: Non-toxic; inhibition (HT-29 [5]): Dose-dependent effect |
| CC(C)CCC[C@@H](C)[C@H]1CC[C@H]2[C@@H]3C[C@@H](O)[C@@]4(O)[C@@H](O)[C@@H](O)CC[C@]4(C)[C@H]3CC[C@]12C | 2.24 | 20.4 µM | 9.1 µM | 12.7 µM | 14.5 µM | 17.1 µM | IC50 (BJ): 17.8 µM; Activity (BJ): Non-toxic; inhibition (HepG2): Dose-dependent effect; inhibition (LAMA-84): Dose-dependent effect; IC50 (LAMA-84): 5.1 µM; inhibition (A549): Dose-dependent effect; inhibition (SH-SY5Y): Dose-dependent effect; inhibition (PC-3): Dose-dependent effect; inhibition (MCF7): Dose-dependent effect; IC50 (MCF7): 14.5 µM; Activity [2]: Non-toxic; inhibition (HT-29 [5]): Dose-dependent effect |
| COc1cccc2c1C(=O)c1c(O)c3c(c(O)c1C2=O)C[C@@](O)(C(=O)CO)C[C@@H]3O[C@H]1C[C@H](N)[C@H](O)[C@H](C)O1 [DOXORUBICIN] | – | – | – | – | 0.5 µM | – | – |
| CC(C)CCC[C@@H](C)[C@H]1CC[C@H]2[C@@H]3CC[C@@]4(O)[C@@H](O)[C@@H](O)CC[C@]4(C)[C@H]3CC[C@]12C | – | – | 34 µM | 34.4 µM | – | 35.1 µM | IC50 (A549): 31.8 µM |
| CCCCCCCCCCCC(=O)O[C@H]1CC[C@@]2(C)C(=C[C@H](O)[C@H]3[C@@H]4CC[C@H]([C@H](C)CCCC(C)C)[C@@]4(C)CC[C@@H]32)C1 | – | – | > 50 µM | – | – | – | IC50 (HT-29 [4]): > 50 µM |
| CC(=O)O[C@H]1C=C2C[C@@H](O)CC[C@]2(C)[C@H]2CC[C@]3(C)[C@@H]([C@H](C)CCCC(C)C)CC[C@H]3[C@H]12 | – | – | 26.8 µM | – | – | – | IC50 (HT-29 [4]): 24.6 µM |
| CC(=O)O[C@H]1CC[C@]2(C)[C@H]3CC[C@]4(C)[C@@H]([C@H](C)CCCC(C)C)CC[C@H]4[C@@H]3[C@@H](OC(C)=O)C(=O)[C@@]2(O)C1 | – | – | 27.2 µM | – | – | – | – |
| CC(C)CCC[C@@H](C)[C@H]1CC[C@H]2[C@@H]3C(=O)[C@H](O)[C@@]4(O)C[C@@H](O)CC[C@]4(C)[C@H]3CC[C@]12C | 1.69 | 25.7 µM | 15.2 µM | – | – | – | – |
| CC(C)CCC[C@@H](C)[C@H]1CC[C@H]2[C@@H]3[C@@H](O)C=C4C[C@@H](O)CC[C@]4(C)[C@H]3CC[C@]12C | 3.13 | – | – | – | 16.4 µM | – | – |
| CC(C)CCC[C@@H](C)[C@H]1CC[C@H]2[C@@H]3C(=O)C(O)=C4C[C@@H](O)CC[C@]4(C)[C@H]3CC[C@]12C | – | – | 36.7 µM | – | – | – | – |
| CO[C@]12C[C@@H](O)CC[C@]1(C)[C@H]1CC[C@]3(C)[C@@H]([C@H](C)CCCC(C)C)CC[C@H]3[C@@H]1C[C@H]2O | – | – | 36.1 µM | – | – | – | – |
| CC(C)CCC[C@@H](C)[C@H]1CC[C@H]2[C@@H]3[C@@H](O)C=C4[C@@H](O)[C@@H](O)CC[C@]4(C)[C@H]3CC[C@]12C | 1.66 | 25.6 µM | 15.4 µM | – | – | – | – |
| CC(C)CCC[C@@H](C)[C@H]1CC[C@H]2[C@@H]3[C@@H](O)[C@H](O)[C@H]4C[C@@H](O)CC[C@]4(C)[C@H]3CC[C@]12C | 1.28 | 19.1 µM | 14.9 µM | – | – | – | – |
| CO[C@@H]1C[C@H]2[C@@H]3CC[C@H]([C@H](C)CCCC(C)C)[C@@]3(C)CC[C@@H]2[C@@]2(C)CC[C@H](O)C[C@]12O | 2.58 | 25.8 µM | 10 µM | 13.3 µM | – | 17.4 µM | IC50 (BJ): 17.4 µM; IC50 (LAMA-84): 4.3 µM |
| CC(=O)N[C@@H]1C[C@H]2[C@@H]3CC[C@H]([C@H](C)CCCC(C)C)[C@@]3(C)CC[C@@H]2[C@@]2(C)CC[C@H](O)C[C@]12O | 1.31 | 19 µM | 14.5 µM | 11.6 µM | – | 19.2 µM | IC50 (A549): 14.5 µM |
| CCCO[C@@H]1C[C@H]2[C@@H]3CC[C@H]([C@H](C)CCCC(C)C)[C@@]3(C)CC[C@@H]2[C@@]2(C)CC[C@H](O)C[C@]12O | – | – | 25.9 µM | – | – | – | – |
| CC(=O)O[C@@H]1[C@H]2[C@@H]3CC[C@H]([C@H](C)CCCC(C)C)[C@@]3(C)CC[C@@H]2[C@@]2(C)CC[C@H](O)C[C@]2(O)[C@@H]1O | 0.93 | 15.8 µM | 17 µM | – | – | – | IC50 (HT-29 [4]): 15.5 µM |
| CC(=O)O[C@@H]1[C@H]2[C@@H]3CC[C@H]([C@H](C)CCCC(C)C)[C@@]3(C)CC[C@@H]2[C@@]2(C)CC[C@H](O)C[C@]2(O)[C@@H]1OC(C)=O | 0.85 | 11.2 µM | 13.1 µM | 11.7 µM | 13.8 µM | 10.3 µM | IC50 (BJ): 10.2 µM; Activity (BJ): Toxic; inhibition (HepG2): Dose-dependent effect; inhibition (LAMA-84): Dose-dependent effect; IC50 (LAMA-84): 6.4 µM; inhibition (A549): Dose-dependent effect; IC50 (A549): 13.9 µM; IC50 (HT-29 [4]): 14.9 µM; inhibition (SH-SY5Y): Dose-dependent effect; inhibition (PC-3): Dose-dependent effect; inhibition (MCF7): Dose-dependent effect; IC50 (MCF7): 13.2 µM; Activity [2]: Toxic; inhibition (HT-29 [5]): Dose-dependent effect |
| CC(=O)O[C@@H]1C[C@H]2[C@@H]3CC[C@H]([C@H](C)CCCC(C)C)[C@@]3(C)CC[C@@H]2[C@@]2(C)CC[C@H](O)C[C@]12O | 2.58 | 17.9 µM | 6.8 µM | 11.9 µM | 12.2 µM | 13.2 µM | IC50 (BJ): 13.4 µM; IC50 (LAMA-84): 3.9 µM; IC50 (A549): 13.3 µM; IC50 (HT-29 [4]): 6.6 µM; IC50 (MCF7): 11 µM |
| CC(C)CCC[C@@H](C)[C@H]1CC[C@H]2[C@@H]3CC(=O)[C@@]4(O)C[C@@H](O)CC[C@]4(C)[C@H]3CC[C@]12C | 1.99 | 33.9 µM | – | – | – | – | – |
| CC(=O)O[C@H]1CC[C@]2(C)[C@H]3CC[C@]4(C)[C@@H]([C@H](C)CCCC(C)C)CC[C@H]4[C@@H]3C[C@@H](O)[C@@]2(O)[C@H]1O | 1.63 | 28.8 µM | 17.7 µM | – | – | – | IC50 (HT-29 [4]): 14.2 µM |
| CC(C)CCC[C@@H](C)[C@H]1CC[C@H]2[C@@H]3C[C@@H](O)[C@@]4(O)C[C@@H](O)CC[C@]4(C)[C@H]3CC[C@]12C [CHOLESTAN-3beta,5alpha,6beta-TRIOL] | 1.48 | – | – | – | 17.2 µM | – | – |
| CC(C)CCC[C@@H](C)[C@H]1CC[C@H]2[C@@H]3C(=O)C=C4C[C@@H](O)CC[C@]4(C)[C@H]3CC[C@]12C [7-OXOCHOLESTEROL] | 1.26 | 32.3 µM | – | – | – | – | – |
